Measured values collected from several papers.
Protocols differ between the studies behind these lines.
Cell line: HCT-116
Observed: cell growth or viability

Structure (SMILES)	method	time	IC50
CC1(P2(=O)CCCCC2)CCCCC1	MTT	72 h	69.3 µM
O=C1/C(=C/c2ccc3ccccc3c2O)NC(=S)N1c1ccccc1	MTT	–	7.25 µg/mL
O=C(CCc1ccc(Cl)cc1)N1C(=O)C(=Nc2ccc(Cl)cc2Br)c2ccccc21	MTT	48 h	23.2 µM
N#Cc1ccc(-c2cc(COc3cc(C(F)(F)F)nc4ccccc34)on2)cc1	MTS	72 h	> 100 µM
O=C(C=Cc1cccs1)c1ccc(OCCOc2ccc(C(=O)C=Cc3cccs3)cc2)cc1	MTT	48 h	18.1 µM
O=C1CSC(=Nc2cc([N+](=O)[O-])ccc2[N+](=O)[O-])N1c1nnc(-c2ccc(C(F)(F)F)cc2N=C2SCC(=O)N2c2cc([N+](=O)[O-])ccc2[N+](=O)[O-])s1	MTT	–	80.9 µM
Cc1cc2c(C(N)=O)cccc2n1-c1nc2c(c(NCc3ccccc3)n1)CCCN2	ATP luminescence	72 h	0.7 µM
OCn1cncn1	MTT	24 h	48.8 µM
FC(F)(F)c1ccc(-c2cc(CNc3cccc4cccnc34)on2)cc1	MTS	72 h	> 100 µM
COc1cccc2c1C(=O)c1c(O)c3c(c(O)c1C2=O)C[C@@](O)(C(=O)CO)C[C@@H]3O[C@H]1C[C@H](N)[C@H](O)[C@H](C)O1	LDH	48 h	8.12 µM
Cc1cc2c(C(N)=O)cccc2n1-c1nc2c(c(OCc3ccccc3)n1)CCCN2	ATP luminescence	72 h	3.4 µM
c1ccc(-c2cc(CNc3cccc4cccnc34)on2)cc1	MTS	72 h	> 100 µM
Fc1ccc2c(-c3nnc(Cc4ccccc4)s3)nn(Cc3ccccc3)c2c1	–	48 h	73.9 µM
CC(=O)c1nc2ccccc2n1Cc1cn([C@@H]2O[C@H](CO)[C@H](O)[C@H](O)[C@H]2O)nn1	LDH	48 h	8.68 µM
O=C1Nc2ccccc2C1=Nc1ccc(Cl)cc1	MTT	48 h	> 100 µM
COc1ccc(N(Cc2csc(-c3ccccc3)n2)C(=O)CCCCCC(=O)NO)cc1	MTT	72 h	1.12 µM
Cc1cc2c(C(N)=O)cccc2n1-c1nc2c(c(NCc3ccccc3O)n1)CCCN2	ATP luminescence	72 h	5 µM
Clc1ccc(Cn2nc(-c3nc(-c4ccccc4)no3)c3ccccc32)c(Cl)c1	–	48 h	324 µM
COc1cccc2c1C(=O)c1c(O)c3c(c(O)c1C2=O)C[C@@](O)(C(=O)CO)C[C@@H]3O[C@H]1C[C@H](N)[C@H](O)[C@H](C)O1	MTT	–	41.2 µM
O=C(CSc1nc2ccccc2s1)N/N=C/c1ccc(OCC(=O)Nc2cccc(Cl)c2)cc1	MTS	72 h	> 100 µM
Cc1cccc(N=C2C(=O)N(Cc3ccc(Br)cc3)c3ccccc32)c1	MTT	48 h	8.21 µM
CC(C)CNC(=S)N/N=C/c1cccc2cc3ccccc3nc12	MTT	48 h	> 50 µM

Structure (SMILES)	method	time	IC50
O=[N+]([O-])c1cc(Br)c(O)c(C=NNc2ccc(C(F)(F)F)cc2)c1	MTT	24 h	9.42 µM
COc1ccc2c(-c3nc(-c4ccccc4)no3)nn(Cc3ccncc3)c2c1	–	48 h	10.8 µM
O=[N+]([O-])c1ccc(O)c(C=NNc2ccc(Br)cc2)c1	MTT	24 h	7.23 µM
Cc1ccc(NC(=O)Cn2cc(COc3ncnc4[nH]cnc34)nn2)c(C)c1	MTT	–	> 100 µM
COc1cccc2c1C(=O)c1c(O)c3c(c(O)c1C2=O)C[C@@](O)(C(=O)CO)C[C@@H]3O[C@H]1C[C@H](N)[C@H](O)[C@H](C)O1	MTT	24 h	1.06 µM
COc1cccc2c1C(=O)c1c(O)c3c(c(O)c1C2=O)C[C@@](O)(C(=O)CO)C[C@@H]3O[C@H]1C[C@H](N)[C@H](O)[C@H](C)O1	MTT	72 h	0.2 µM
C=CCN1C(=O)C(=Nc2cccc(C)c2)c2ccccc21	MTT	48 h	> 100 µM
O=[N+]([O-])c1ccc(NC(=S)N/N=C/c2cccc3cc4ccccc4nc23)cc1	MTT	48 h	> 50 µM
Cc1noc(-c2nn(Cc3ccc(Cl)cc3Cl)c3ccccc23)n1	–	48 h	192 µM
O=C1C(=Nc2ccc(Cl)cc2)c2ccccc2N1Cc1ccc(Br)cc1	MTT	48 h	21.4 µM
O=C(C=Cc1cccs1)c1ccc(OCCCOc2ccc(C(=O)C=Cc3cccs3)cc2)cc1	MTT	48 h	30.7 µM
COc1ccc(N=C2SCC(=O)N2c2nnc(-c3ccc(C(F)(F)F)cc3N=C3SCC(=O)N3c3ccc(OC)cc3)s2)cc1	MTT	–	65.2 µM
O=C1/C(=C/c2ccc([N+](=O)[O-])cc2[N+](=O)[O-])NC(=S)N1c1ccccc1	MTT	–	98.5 µg/mL
CCOC(=O)c1cc(C)n(Cn2cnc3ccccc32)n1	MTT	24 h	47.9 µM
O=C(CSc1nc2ccccc2s1)N/N=C/c1ccc(OCC(=O)Nc2cccc(Br)c2)cc1	MTS	72 h	> 100 µM
Cc1cc(NS(=O)(=O)c2ccc(NC(=O)/C(C#N)=C/c3ccncc3)cc2)no1	MTT	48 h	187 µM
O=C1C(=Nc2ccc(Cl)cc2)c2ccccc2N1Cc1ccc([N+](=O)[O-])cc1	MTT	48 h	1.75 µM
N#Cc1ccc(-c2cc(COc3cc(=O)oc4ccccc34)on2)cc1	MTS	72 h	> 100 µM
CCc1ccc(N=C2C(=O)Nc3ccccc32)cc1	MTT	48 h	64.7 µM
O=C1CS/C(=N\c2cc(C(F)(F)F)ccc2-c2nnc(N3C(=O)CS/C3=N\c3ccc(F)cc3)s2)N1c1ccc(F)cc1	MTT	–	21.2 µM
CC(C)c1cccc(C(C)C)c1N=C1C(=O)N(Cc2ccc(Br)cc2)c2ccccc21	MTT	48 h	37.4 µM
O=[N+]([O-])c1cc(I)c(O)c(C=NNc2ccccc2)c1	MTT	24 h	6.34 µM
